Legend:
[1] = molecular target: T1, HPr kinase/phosphorylase (Bacillus subtilis (strain 168)) (UniProt O34483); experiment: Percent inhibition of Histidine containing protein K in kinase assay with histidine containing protein at 100 uM
T1 sequence (whole entry): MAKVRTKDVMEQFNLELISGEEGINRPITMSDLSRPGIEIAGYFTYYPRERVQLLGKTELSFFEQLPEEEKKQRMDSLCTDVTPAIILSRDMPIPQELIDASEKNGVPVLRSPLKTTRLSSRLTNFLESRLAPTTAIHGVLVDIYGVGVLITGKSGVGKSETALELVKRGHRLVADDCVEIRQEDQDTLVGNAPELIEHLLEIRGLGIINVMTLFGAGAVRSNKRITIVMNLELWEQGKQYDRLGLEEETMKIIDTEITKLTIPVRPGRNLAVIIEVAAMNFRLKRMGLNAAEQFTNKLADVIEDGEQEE
In short: (§1)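 Single-point kinase test at 10 and 100 µM final compound. HPr(His)6 (10 µM) is phosphorylated by 100 nM B. subtilis HPrK/P(Trx-His6-S-tag) with 0.5 mM [γ-32P]ATP, 5 mM MgCl2, 2 mM FBP, 0.1% BSA, 50 mM Tris pH 8; 37 °C, 10 min. 32P incorporation measured on P81 paper by scintillation.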

[2] = molecular target: T1, HPr kinase/phosphorylase (Bacillus subtilis (strain 168)); experiment: Percent inhibition of Histidine containing protein K in kinase assay with histidine containing protein at 10 uM; in short: as §1
[3] = molecular target: T1, HPr kinase/phosphorylase (Bacillus subtilis (strain 168)); experiment: Percent inhibition of Histidine containing protein K/P in kinase assay; set-up: concentration or dose not given beside the values; conditions: concentration not given here
[4] = molecular target: HPr kinase/phosphorylase (Bacillus subtilis) (UniProt O34483); experiment: Effective concentration for inhibition of HPr kinase/phosphorylase in kinase assay
[5] = Hill slope for the compound was measured for inhibition of histidine containing protein kinase assay
In short: (§2)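 B. subtilis HPrK/P(Trx-His6-S-tag) kinase, 100 nM, added last to start the reaction with 10 µM HPr(His)6 or Crh(His)6, 0.5 mM [γ-32P]ATP, 5 mM MgCl2, 2 mM FBP, 0.1% BSA, 50 mM Tris pH 8, 10% DMSO; 37 °C, 10 min. Read-out is P81 paper capture, H3PO4 washes and scintillation counting. Thirteen serial inhibitor concentrations, typically in triplicate; EC50 and Hill coefficient from nonlinear regression.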

[6] = Hill slope for the compound was measured for inhibition of Crh kinase assay
[7] = molecular target: T2, HPr kinase/phosphorylase (Bacillus subtilis (strain 168), UniProt O34483); experiment: Inhibition of histidine containing protein in kinase assay; in short: as §2
T2 sequence (O34483 whole entry): T1 sequence (whole entry)

[8] = molecular target: T1, HPr kinase/phosphorylase (Bacillus subtilis (strain 168)); experiment: Percent inhibition of Histidine containing protein K in kinase assay at 100 uM; in short: as §1
[9] = molecular target: T1, HPr kinase/phosphorylase (Bacillus subtilis (strain 168)); experiment: Percent inhibition of Histidine containing protein K in kinase assay at 10 uM; in short: as §1
[10] = Hill slope for the compound was measured for inhibition of histidine containing protein kinase assay along with ADP
In short: (§3)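 Kinase reaction, 37 °C 10 min: 100 nM HPrK/P(Trx-His6-S-tag), 10 µM HPr(His)6 or Crh(His)6, 0.5 mM [γ-32P]ATP, 2 mM FBP, 0.1% BSA, pH 8 Tris. ADP given alone or combined with inhibitor at a fixed concentration ratio; ≥13 conditions in triplicate. Phosphate retained on P81 paper is counted. EC50 and Hill coefficient fitted by nonlinear regression.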

[11] = molecular target: T2, HPr kinase/phosphorylase; experiment: Inhibition of histidine containing protein in kinase assay with ADP; in short: as §3
[12] = Combined index for the compound to that of ADP in kinase assay against histidine containing protein
In short: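 B. subtilis HPrK/P(Trx-His6-S-tag), 100 nM, phosphorylating 10 µM HPr(His)6 or Crh(His)6; [γ-32P]ATP 0.5 mM, 50 mM Tris pH 8, 5 mM MgCl2, 2 mM FBP, 0.1% BSA, 37 °C, 10 min. Inhibitor and ADP co-varied at a constant ratio set by their separate EC50s; ≥13 conditions in triplicate. Chou-Talalay combination index computed at EC50.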

[13] = Hill slope for the compound was measured for inhibition of histidine containing protein phosphatase assay
In short: (§4)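 Substrates HPr(His)6 or Crh(His)6 (8 µM final) are first fully phosphorylated by HPrK/P with [γ-32P]ATP and FBP, pH 8, 37 °C. Inhibitor, 13 serial concentrations premixed with inorganic phosphate (K2HPO4/KH2PO4, pH 8.0, 1 mM final), then added and incubated 2 h at 37 °C. Precipitating top concentrations excluded. Read-out by P81/scintillation; mean of n = 3; EC50 and Hill coefficient by nonlinear regression.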

[14] = Hill slope for the compound was measured for inhibition of Crh kinase assay along with ADP
[15] = Effective concentration for inhibition of […] in kinase assay along with ADP; set-up: species or system Bacillus subtilis; in short: as §3
[16] = Combined index for the compound to that of ADP in kinase assay against Crh
[17] = molecular target: T2, HPr kinase/phosphorylase; experiment: Inhibition of histidine containing protein in phosphatase assay; in short: as §4
[18] = Effective concentration for inhibition of […] in phosphatase assay; set-up: species or system Bacillus subtilis; in short: as §4
[19] = Hill slope for the compound was measured for inhibition of Crh phosphatase assay

Structure (SMILES) | inhibition [1] [%] | inhibition [2] [%] | other results
Nc1n(Cc2ccccc2)c2ccccc2[n+]1CCCCCC(=O)[O-] | 10 | 3 | –
Cn1c(N)[n+](CCCCCCCCCCCC[n+]2c(N)n(C)c3ccccc32)c2ccccc21 | – | – | inhibition [3]: 64%
Nc1n(Cc2ccccc2)c2ccccc2[n+]1CCCCCCCCCCCCNCc1ccccc1 | 96 | 50 | –
Nc1n(Cc2ccccc2)c2ccccc2[n+]1CCCCCNCc1ccccc1 | 53 | 12 | –
Nc1sc2ccccc2[n+]1CCCCCCCCCCCC[n+]1c(N)sc2ccccc21 | – | – | inhibition [3]: < 5%
Nc1n(Cc2ccccc2)c2ccccc2[n+]1CCCCCCCCCCCCN1C(=O)c2ccccc2C1=O | 97 | 40 | –
Nc1n(Cc2ccccc2)c2ccccc2[n+]1CCCCCCCC[n+]1c(N)n(Cc2ccccc2)c2ccccc21 | – | – | EC50 [4]: 71 µM; Activity [5]: 1.1; Activity [6]: 2.2; EC50 [7]: 20 µM
Nc1n(Cc2ccccc2)c2ccccc2[n+]1CC(=O)[O-] | 3 | 2 | –
CC(C)(C)OC(=O)NCCC[n+]1c(N)n(Cc2ccccc2)c2ccccc21 | 12 | 18 | –
Nc1n(Cc2ccccc2)c2ccccc2[n+]1CC(=O)Nc1ccccc1 | 16 | 13 | –
Nc1c2ccccc2cc[n+]1CCCCCCCCCCCC[n+]1ccc2ccccc2c1N | – | – | inhibition [3]: < 5%
NCCCCCC[n+]1c(N)n(Cc2ccccc2)c2ccccc21 | 33 | 12 | –
CCCCC[n+]1c(N)n(Cc2ccccc2)c2ccccc21 | 32 | 12 | –
CCCCCCCCCCCC[n+]1c(N)n(Cc2ccc(Cl)cc2)c2ccccc21 | 21 | 17 | –
CCCCCCCCCCCC[n+]1c(N)n(Cc2ccc(Cl)c(Cl)c2)c2ccccc21 | 51 | 9 | –
Nc1n(Cc2ccccc2)c2ccccc2[n+]1CCCO | 6 | 4 | –
CCCCCCCCCCCC[n+]1c(N)n(Cc2ccc(C)cc2)c2ccccc21 | 23 | 0 | –
CN1CCN(CCCCCCCCCCCC[n+]2c(N)n(Cc3ccccc3)c3ccccc32)CC1 | 93 | 35 | –
CCCCCCCCCCCC[n+]1c(N)n(CCc2ccccc2)c2ccccc21 | 98 | 0 | –
Nc1n(Cc2ccccc2)c2ccccc2[n+]1CCCCCCCCCCCCN1CCN(c2ccccc2)CC1 | 96 | 41 | –
Nc1ncnc2c1ncn2[C@@H]1O[C@H](COP(=O)(O)OP(=O)(O)O)[C@@H](O)[C@H]1O [ADENOSINE DIPHOSPHATE] | – | – | EC50 [4]: 7400 µM; Activity [5]: 0.9; Activity [6]: 1.4; EC50 [7]: 4300 µM
Nc1n(Cc2ccccc2)c2ccccc2[n+]1CCCCCCCCN1CCN(c2ccccc2)CC1 | 86 | 33 | –
CCCCCCCCCCCC[n+]1c(N)n(Cc2ccccc2)c2ccccc21 | – | – | EC50 [4]: 32 µM; Activity [5]: 5.3; inhibition [8]: 90%; Activity [6]: 6.4; inhibition [9]: 18%; EC50 [7]: 29 µM
NCCCCCCCCCCC[n+]1c(N)n(Cc2ccccc2)c2ccccc21 | 62 | 24 | –

Structure (SMILES) | inhibition [1] [%] | inhibition [2] [%] | other results
CC(C)(C)OC(=O)NCCCCCCCCCCC[n+]1c(N)n(Cc2ccccc2)c2ccccc21 | 96 | 14 | –
Nc1cccc[n+]1CCCCCCCCCCCC[n+]1ccccc1N | – | – | inhibition [3]: < 5%
NC(=O)CCCCC[n+]1c(N)n(Cc2ccccc2)c2ccccc21 | 11 | 3 | –
Nc1n(Cc2ccccc2)c2ccccc2[n+]1CCCCCCCCCCC(=O)[O-] | 39 | 2 | –
Nc1n(Cc2ccccc2)c2ccccc2[n+]1Cc1ccccc1 | 33 | 13 | –
c1c[n+](CCCCCCCCCCCC[n+]2cc[nH]c2)c[nH]1 | – | – | inhibition [3]: < 5%
CC(C)(C)OC(=O)NCCCCCC[n+]1c(N)n(Cc2ccccc2)c2ccccc21 | 14 | 9 | –
Nc1n(Cc2ccccc2)c2ccccc2[n+]1CCCc1ccccc1 | 20 | 11 | –
Nc1n(Cc2ccccc2)c2ccccc2[n+]1CCCCCCO | 5 | 13 | –
Nc1n(Cc2ccccc2)c2ccccc2[n+]1CCCCC[n+]1c(N)n(Cc2ccccc2)c2ccccc21 | – | – | EC50 [4]: 210 µM; Activity [5]: 1.3; Activity [6]: 1.3; EC50 [7]: 93 µM
CCCCCCCCCCCC[n+]1c(N)n(CCCc2ccccc2)c2ccccc21 | 96 | 38 | –
NCCC[n+]1c(N)n(Cc2ccccc2)c2ccccc21 | 24 | 18 | –
CNC(=O)C[n+]1c(N)n(Cc2ccccc2)c2ccccc21 | 7 | 7 | –
Nc1n(Cc2ccccc2)c2ccccc2[n+]1CCCCCN1CCN(c2ccccc2)CC1 | 34 | 13 | –
CCC[n+]1c(N)n(Cc2ccccc2)c2ccccc21 | 14 | 13 | –
Nc1n(Cc2ccccc2)c2ccccc2[n+]1CCCCCCCCCCCC[n+]1c(N)n(Cc2ccccc2)c2ccccc21.Nc1ncnc2c1ncn2[C@@H]1O[C@H](COP(=O)(O)OP(=O)(O)O)[C@@H](O)[C@H]1O | – | – | Activity [10]: 2.2; EC50 [4]: 21 µM; Activity [5]: 1.8; EC50 [11]: 5.2 µM; CI [12]: 1; Activity [13]: 2.1; Activity [14]: 2.3; Activity [6]: 2.4; EC50 [15]: 12 µM; CI [16]: 1.1; EC50 [17]: 16 µM; EC50 [7]: 10 µM; EC50 [18]: 14 µM; Activity [19]: 1.7
Nc1n(Cc2ccccc2)c2ccccc2[n+]1CCCCCCCCCCCCNc1ccccc1 | 96 | 46 | –
CCCCCCCCCCCC[n+]1c(N)n(Cc2ccc(OC)cc2)c2ccccc21 | 95 | 34 | –
Nc1n(Cc2ccccc2)c2ccccc2[n+]1CCCCCCCCCCCCN1CCOCC1 | 90 | 31 | –
Nc1n(Cc2ccccc2)c2ccccc2[n+]1CCCCCCCCCCCO | 37 | 9 | –
CCCCCCCC[n+]1c(N)n(Cc2ccccc2)c2ccccc21 | 55 | 9 | –
Nc1cc2c(n[n+]1CCCCCCCCCCCC[n+]1nc3c(cc1N)-c1ccccc1CC3)CCc1ccccc1-2 | – | – | inhibition [3]: < 5%
Nc1n(Cc2ccccc2)c2ccccc2[n+]1CCCCCCCCCCCCNC1CCCCC1 | 93 | 11 | –

Source: ChEMBL document CHEMBL1137090, “Heterocyclic bis-cations as starting hits for design of inhibitors of the bifunctional enzyme histidine-containing protein kinase/phosphatase from Bacillus subtilis” (J Med Chem, 2004)
